The text below walks through data of ChEMBL document CHEMBL3228039, “Synthesis and evaluation of the antiovulatory activity of a variety of melatonin analogues” (J Med Chem, 1979).

For series [1], the system named is Rattus norvegicus. The series can be described thus: Antiovulatory activity in Sprague-Dawley rat assessed as blockage of luteinizing hormone surge by measuring reduction in ovulation at 8 mg/kg, po by microscopic analysis. It counts as functional, organism-based. The arrangement: dose 8 mg/kg. The gist of the method: (§1)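 Female rats (270-300 g) with at least two consecutive 4-day estrus cycles, tracked by daily vaginal smears, were used on the day of proestrus. A single dose was given at 1200 h, either iv in 50% Me2SO or orally in PEG 400. Controls received vehicle only. Rats were killed on the day of estrus, and oviducts were examined microscopically for ova. Absence of ova was scored as ovulation blocked.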

The subject of series [2] is Rattus norvegicus. The series can be described thus: Antiovulatory activity in Sprague-Dawley rat assessed as blockage of luteinizing hormone surge by measuring reduction in ovulation at 8 mg/kg, iv by microscopic analysis. The arrangement: dose 8 mg/kg. It counts as functional, organism-based. In a few lines:
as §1

Series [3] concerns Rattus norvegicus. As to the kind of experiment: Antiovulatory activity in Sprague-Dawley rat assessed as blockage of luteinizing hormone surge by measuring reduction in ovulation at 5 mg/kg, po by microscopic analysis. Type of series: functional, organism-based. Further details: dose 5 mg/kg. The gist of the method:
as §1

For another series, the species on record is Xenopus laevis. The series can be described thus: Melatonin-like activity in tadpole by blanching test. Type of series: functional, organism-based.
Series [4] is described as follows: Half life in serum (unknown origin) after first 2 hrs post iv dose. Type of series: ADME, organism-based.
Series [5] has as its system Rattus norvegicus. As to the kind of experiment: Antiovulatory activity in Sprague-Dawley rat assessed as blockage of luteinizing hormone surge by measuring reduction in ovulation at 4 mg/kg, iv by microscopic analysis. It counts as functional, organism-based. The arrangement: dose 4 mg/kg. The gist of the method: as §1
Series [6] is described as follows: Half life in rat plasma after 30 mins. Type of series: ADME, cell-free.
The nature of series [7]: Half life in rat plasma after 2 hrs. Type of series: ADME, cell-free.
Series [8] has as its system Rattus norvegicus. The series can be described thus: Antiovulatory activity in Sprague-Dawley rat assessed as blockage of luteinizing hormone surge by measuring reduction in ovulation at 4 mg/kg, po by microscopic analysis. Type of series: functional, organism-based. The arrangement: dose 4 mg/kg. In a few lines: as §1

Active and inactive are the calls of the source. The rule behind the calls is not given here.

On to `CC(=O)NCCc1c[nH]c2ccc(O)cc12`, for which the outcome in the series with Rattus norvegicus [1] and in the series on Rattus norvegicus [2] was Active. With `CC(=O)NCCc1c[nH]c2ccc(OC3CCCC3)cc12`, in the series on Rattus norvegicus [1], the outcome was Active. Still for that read-out and setting: to `COc1cc2c(CCNC(=O)C34CC5CC(CC(C5)C3)C4)c[nH]c2cc1Cl` belongs “Active”.

For the compound `CC(=O)NCCc1c[nH]c2ccc(OC(C)=O)cc12`, the result with Rattus norvegicus [1] and with Rattus norvegicus [2] was Active.

On to `COc1ccc2[nH]cc(CCNC(C)=O)c2c1Cl`, for which, in the series on Rattus norvegicus [1], the outcome was Active.

With `COc1cc2c(CCNC(C)=O)c[nH]c2cc1C`, in the series on Rattus norvegicus [1], the outcome was Active. As for `COc1cc2c(CCNC(C)=O)c[nH]c2cc1Cl`, the outcome with Rattus norvegicus [3] and with Rattus norvegicus [5] was inactive. Besides, in the series listed under Xenopus laevis, the outcome was Active. For the same compound, the half-life (commonly how long it takes for the measured level to halve) in series [4] came out at 27 min. With `COc1ccc2c(c1)c(CCNC(C)=O)cn2C`, the outcome in the series on Rattus norvegicus [1] was Active. With `COc1ccc2[nH]cc(CCNC(C)=O)c2c1` [MELATONIN], the figures for the half-life in series [6], in series [7] and in series [4] were 15 min, 12 min and more than 12 min, respectively. Consider `CCC(=O)NCCc1c[nH]c2cc(Cl)c(OC)cc12`, for which, in the series on Rattus norvegicus [8], the result was inactive. Regarding `CCOc1ccc2[nH]cc(CCNC(C)=O)c2c1`, the result in the series with Rattus norvegicus [1] was Active.
